Entries after “also recorded” stand apart in the source; their conditions may differ.
Experiments:
[1] = test system: A2058 human melanoma cells; assay: ATX-mediated in vitro invasion assay; format: cell-based; settings: exogenous LPC and recombinant ATX; for inhibition of A2058 cell invasion, screen at 10 μM: compared with 30; for inhibition of A2058 cell invasion (in words): dose–response
LPA1 = LPA1 (Homo sapiens, UniProt Q92633); assay: LPA-mediated Ca2+ mobilization, LPA1 RH7777 cells; format: cell-based; settings: for antagonist activity at LPA1 (in words): LPA1-elicited Ca2+ responses
Summary of the method: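 Rat hepatoma RH7777 cells stably expressing LPA1 were seeded at 5 × 10^4 per well on poly-L-lysine, left overnight, then serum-deprived 4 h in HEPES-Krebs buffer pH 7.4. Cells were loaded 30 min with 4.5 μg/mL Fura-2AM plus 0.45% Pluronic F-127. […] The 340/510 and 380/510 nm ratio was read every 3.42 s for 70 s, normalized to LPA Emax, and fitted by variable-slope regression for IC50.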

human recombinant ATX [2] = biological target: T1, human recombinant ATX (Homo sapiens, UniProt Q13822); assay: ATX lysophospholipase D activity, FS-3 hydrolysis; format: biochemical; settings: FS-3 0 to 10 μM, inhibitor 0, 0.5 × IC50 or 2 × IC50; best global fit
[3] = test system: 4T1-TaxR cancer stem-like cells (mammospheres); assay: 4T1-TaxR mammosphere viability with paclitaxel; format: cell-based, mouse
[4] = In vitro stability in 4T1 cell culture by LC-MS; format: in vitro ADME, mouse; settings: 40 h of exposure to 4T1 cells
human recombinant ATX [5] = biological target: T1, human recombinant ATX; assay: ATX nucleotide pyrophosphatase activity, pNP-TMP hydrolysis; format: biochemical; settings: 1 mM pNP-TMP, 4 nM ATX, compound 0 to 1 μM
Summary of the method: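 Human recombinant FLAG-tagged ATX was expressed in Sf9 insect cells and purified on anti-FLAG resin. Absorbance at 405 nm was read every 2 min for 1 h.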

[6] = test system: 4T1 breast cancer cell line; assay: Chemoresistance of 4T1 cells to paclitaxel; format: cell-based, mouse; settings: for LD50 to PT with ATX inhibitor pretreatment: 24 h pretreatment with 3 μM compound, then PT 48 h
[7] = biological target: T2, purified recombinant ENPP6 (Homo sapiens, UniProt Q6UWR7); assay: ENPP6 inhibition, pNPPC hydrolysis; format: biochemical; settings: 10 μM pNPPC, 10 nM ENPP6, compound 0 to 10 μM; data not shown
T2 sequence (Q6UWR7 23-440): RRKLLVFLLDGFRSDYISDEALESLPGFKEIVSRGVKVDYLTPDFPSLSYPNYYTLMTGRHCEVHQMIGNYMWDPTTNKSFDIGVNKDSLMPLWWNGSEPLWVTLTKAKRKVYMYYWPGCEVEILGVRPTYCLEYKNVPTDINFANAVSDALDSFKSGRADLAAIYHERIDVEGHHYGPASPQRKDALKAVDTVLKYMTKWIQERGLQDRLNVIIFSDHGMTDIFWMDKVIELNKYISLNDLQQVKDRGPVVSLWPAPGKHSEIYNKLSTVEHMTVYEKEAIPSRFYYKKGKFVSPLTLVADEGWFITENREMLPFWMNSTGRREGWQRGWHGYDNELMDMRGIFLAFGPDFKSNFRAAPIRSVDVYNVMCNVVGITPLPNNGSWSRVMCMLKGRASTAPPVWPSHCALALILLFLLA
Summary of the method: (§1)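 Purified recombinant enzyme (0 or 10 nM) was incubated with 10 μM pNPPC and 0–10 μM test compound in triplicate wells. Buffers were 100 mM Tris, 500 mM NaCl, 0.05% Triton, pH 9.0 for ENPP6, and 50 mM Tris, 150 mM NaCl, 10 mM taurocholate, pH 8.5 for ENPP7. Absorbance at 405 nm was read every 2 min for 1 h.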

[8] = biological target: T3, purified recombinant ENPP7 (Homo sapiens, UniProt Q6UWV6); assay: ENPP7 inhibition, pNPPC hydrolysis; format: biochemical; settings: 10 μM pNPPC, 10 nM ENPP7, compound 0 to 10 μM; data not shown
T3 sequence (Q6UWV6 22-458): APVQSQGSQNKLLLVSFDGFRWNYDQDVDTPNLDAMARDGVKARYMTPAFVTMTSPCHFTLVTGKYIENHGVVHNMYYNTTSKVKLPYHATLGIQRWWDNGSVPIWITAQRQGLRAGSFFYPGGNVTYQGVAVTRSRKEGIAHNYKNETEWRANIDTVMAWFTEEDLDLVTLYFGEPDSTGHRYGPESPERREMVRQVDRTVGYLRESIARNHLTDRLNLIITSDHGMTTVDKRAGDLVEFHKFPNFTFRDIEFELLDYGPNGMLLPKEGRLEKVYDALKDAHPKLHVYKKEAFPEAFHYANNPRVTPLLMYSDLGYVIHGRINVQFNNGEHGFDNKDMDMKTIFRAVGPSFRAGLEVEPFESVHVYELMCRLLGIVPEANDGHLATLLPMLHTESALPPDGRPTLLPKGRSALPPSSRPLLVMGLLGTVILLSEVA
Summary of the method: as §1

LPA2 = LPA2 (Homo sapiens, UniProt Q9HBW0); assay: LPA-mediated Ca2+ mobilization, LPA2 MEF cells; format: cell-based; settings: read-out: LPA2 Emax
LPA5 = LPA5 (Homo sapiens, UniProt Q9H1C0); assay: LPA-mediated Ca2+ mobilization, LPA5 B103 cells; format: cell-based; settings: LPA 18:1 alone; normalized to percentage of LPA 18:1 Emax
LPA3 = biological target: T4, LPA3 (Homo sapiens, UniProt Q9UBY5); assay: LPA-mediated Ca2+ mobilization, LPA3 RH7777 cells; format: cell-based; settings: RH7777, read-out: LPA3 Emax
T4 sequence (Q9UBY5 1-353): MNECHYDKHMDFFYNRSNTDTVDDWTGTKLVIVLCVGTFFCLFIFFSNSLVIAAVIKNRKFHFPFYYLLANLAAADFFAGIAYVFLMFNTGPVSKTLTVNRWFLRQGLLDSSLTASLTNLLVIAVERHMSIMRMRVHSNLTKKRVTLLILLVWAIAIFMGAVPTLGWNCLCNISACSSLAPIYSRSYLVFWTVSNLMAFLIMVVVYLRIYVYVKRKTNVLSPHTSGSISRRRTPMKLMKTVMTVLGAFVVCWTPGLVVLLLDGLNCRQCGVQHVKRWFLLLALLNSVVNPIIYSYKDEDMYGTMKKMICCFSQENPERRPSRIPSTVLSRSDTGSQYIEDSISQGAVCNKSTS

LPA4 = LPA4 (Homo sapiens, UniProt Q99677); assay: LPA-mediated Ca2+ mobilization, LPA4 CHO cells; format: cell-based; settings: read-out: LPA4 Emax
Sequence of LPA4 (Q99677 whole entry, species assumed): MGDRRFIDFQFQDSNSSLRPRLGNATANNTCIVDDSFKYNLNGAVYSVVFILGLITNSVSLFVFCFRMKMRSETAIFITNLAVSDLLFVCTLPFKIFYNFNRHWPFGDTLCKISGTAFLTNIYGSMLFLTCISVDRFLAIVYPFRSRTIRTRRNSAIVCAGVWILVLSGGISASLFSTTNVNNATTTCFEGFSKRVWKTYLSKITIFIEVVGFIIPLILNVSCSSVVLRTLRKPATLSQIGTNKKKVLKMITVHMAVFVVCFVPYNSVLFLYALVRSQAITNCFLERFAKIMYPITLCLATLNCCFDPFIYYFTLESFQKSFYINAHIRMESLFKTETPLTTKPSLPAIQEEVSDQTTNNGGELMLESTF

Sequence of LPA1 (Q92633 whole entry, species assumed): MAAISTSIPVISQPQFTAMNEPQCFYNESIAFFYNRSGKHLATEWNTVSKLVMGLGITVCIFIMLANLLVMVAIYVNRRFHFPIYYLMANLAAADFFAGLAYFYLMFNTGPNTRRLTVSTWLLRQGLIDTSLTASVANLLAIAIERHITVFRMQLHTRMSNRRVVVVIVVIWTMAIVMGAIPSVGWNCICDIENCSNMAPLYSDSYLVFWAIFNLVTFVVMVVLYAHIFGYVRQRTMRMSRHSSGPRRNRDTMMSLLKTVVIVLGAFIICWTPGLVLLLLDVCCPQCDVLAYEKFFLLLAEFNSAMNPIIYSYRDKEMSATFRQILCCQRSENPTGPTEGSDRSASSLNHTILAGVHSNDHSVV
Sequence of LPA2 (Q9HBW0 whole entry, species assumed): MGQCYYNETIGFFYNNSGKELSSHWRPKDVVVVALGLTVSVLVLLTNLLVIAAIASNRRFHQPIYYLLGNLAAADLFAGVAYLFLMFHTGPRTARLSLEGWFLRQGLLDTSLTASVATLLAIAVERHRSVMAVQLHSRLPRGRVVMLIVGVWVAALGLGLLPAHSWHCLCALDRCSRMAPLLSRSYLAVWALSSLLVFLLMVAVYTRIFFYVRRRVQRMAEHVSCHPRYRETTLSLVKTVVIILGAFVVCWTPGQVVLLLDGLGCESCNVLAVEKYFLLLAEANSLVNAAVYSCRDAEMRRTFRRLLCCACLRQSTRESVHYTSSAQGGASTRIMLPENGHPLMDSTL
Sequence of LPA5 (Q9H1C0 whole entry, species assumed): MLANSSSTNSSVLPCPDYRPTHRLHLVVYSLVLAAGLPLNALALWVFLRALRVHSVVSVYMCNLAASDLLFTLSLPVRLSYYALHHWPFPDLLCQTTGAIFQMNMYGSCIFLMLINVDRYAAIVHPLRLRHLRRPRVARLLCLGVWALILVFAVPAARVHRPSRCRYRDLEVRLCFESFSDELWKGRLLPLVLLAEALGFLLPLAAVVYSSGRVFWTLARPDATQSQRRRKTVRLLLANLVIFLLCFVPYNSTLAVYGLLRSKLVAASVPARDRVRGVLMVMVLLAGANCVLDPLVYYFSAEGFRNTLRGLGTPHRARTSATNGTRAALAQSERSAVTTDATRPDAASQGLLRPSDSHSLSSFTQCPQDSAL

Emax (LPA1; RH7777, read-out: LPA1 Emax) [%]	Emax (LPA2) [%]	LPA5 μEmax (LPA5)	Emax (LPA3) [%]	Emax (LPA4) [%]	Structure (SMILES)	inhibition of A2058 cell invasion, screen at 10 μM [1]	inhibition of A2058 cell invasion (in words) [1]	antagonist activity at LPA1 (in words) (LPA1)	mechanism (human recombinant ATX [2])	resensitization of cancer stem-like cells to PT (in words) ([3]; 4T1-TaxR cells)	further reduction of cell viability compared to PT alone ([3]; 4T1-TaxR mammospheres, PT 100 nM, compound 5 μM, 3 days)	in vitro stability (in words) [4]	pNP-TMP inhibition (human recombinant ATX [5])	LD50 to PT with ATX inhibitor pretreatment [6] [nM]	inhibitory activity for ENPP6 [7]	inhibitory activity for ENPP7 [8]	PT LD50 for reducing cell growth by 50%, applied alone ([6]; PT 48 h, no ATX inhibitor) [nM]
–	–	–	–	–	O=C(Nc1cc(F)c(F)c(F)c1)c1cc(S(=O)(=O)N2CCOCC2)c(Cl)cc1Cl [Compound 3b, 2,4-Dichloro-5-(morpholinosulfonyl)-N-(3,4,5-trifluorophenyl)-benzamide]	as effective as 30	inhibit ATX-dependent invasion; also recorded: dose dependently decreased A2058 cell invasion	weak antagonist action; also recorded: exhibited antagonist activity; also recorded: effective in antagonizing LPA1-elicited Ca^2+ responses	competitive	potently reduced in vitro chemotherapeutic resistance; also recorded: effectively resensitized	25–30%	significant stability	sparing effects on hydrolysis of the nucleotide substrate pNP-TMP and none	127	lack inhibitory action	lack inhibitory action	–
100	100	100.00 ± 0.00	100	100	CCCCCCCC/C=C\CCCCCCCC(=O)OCC(O)COP(=O)(O)O (centres unmarked) [LPA 18:1]	–	–	–	–	–	–	–	–	–	–	–	–
–	–	–	–	–	CC(=O)O[C@H]1C(=O)[C@@]2(C)[C@H]([C@H](OC(=O)c3ccccc3)[C@]3(O)C[C@H](OC(=O)[C@H](O)[C@@H](NC(=O)c4ccccc4)c4ccccc4)C(C)=C1C3(C)C)[C@]1(OC(C)=O)CO[C@@H]1C[C@@H]2O [PT, paclitaxel, reference compound]	–	–	–	–	–	–	–	–	–	–	–	202
–	–	–	–	–	O=C(Nc1cc(F)c(Cl)c(F)c1)c1cc(S(=O)(=O)N2CCOCC2)c(Cl)cc1Cl [Compound 3f, 2,4-Dichloro-N-(4-chloro-3,5-difluorophenyl)-5-(morpholinosulfonyl)benzamide]	as effective as 30	dose dependently decreased A2058 cell invasion	weak antagonist action; also recorded: exhibited antagonist activity; also recorded: effective in antagonizing LPA1-elicited Ca^2+ responses	competitive	–	–	significant stability	none	66	lack inhibitory action	lack inhibitory action	–
